Test results reported in ChEMBL document CHEMBL1949627, “Novel triacsin C analogs as potential antivirals against rotavirus infections” (Eur J Med Chem, 2012).
Active and inactive are the calls of the source. No cut-off for these calls is given here.

Assays:
Rotavirus [1] = experiment: Antiviral activity against Rotavirus SA11 in MA104 cells assessed as inhibition of viral replication after 24 hrs by immunofluorescent assay and Western blotting analysis; type: functional; conditions: SA11, MA104, 24 h, read-out: ED50 (the source's name)
Summary of the method: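 Confluent MA104 monolayers infected 1 hr, PBS-washed, then given MEM with compound or DMSO (0.1%) plus trypsin 1 μg/ml. VP6 tracked by IFA (methanol fixation, anti-VP6 mAb, FITC secondary) or Western blot (β-actin control). ED50 derived from TCID50 titers at 24 hr post infection, MOI 0.05, by Litchfield–Wilcoxon.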

[2] = Cytotoxicity against monkey MA104 cells after 24 hrs; type: cell-based, Macaca mulatta; conditions: rhesus monkey, read-out: TD50
Summary of the method: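 Confluent MA104 cells exposed to a range of compound concentrations for 24 hrs; cytotoxicity read with a non-radioactive cytotoxicity (CytoTox 96) kit; TD50 derived by the Litchfield–Wilcoxon method.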

Rotavirus [3] = experiment: Antiviral activity against Rotavirus Wa in MA104 cells assessed as inhibition of viral replication after 24 hrs by immunofluorescent assay and Western blotting analysis; type: functional, organism-based
Rotavirus [4] = experiment: Virucidal activity against Rotavirus SA11 in MA104 cells assessed as reduction in viral titer at 100 uM pretreated for 2 hrs prior infection measured after 12 hrs postinfection by Western blotting analysis; type: functional, organism-based
[5] = Therapeutic index, ratio of TD50 for monkey MA104 cells to ED50 for Rotavirus SA11; type: cell-based; conditions: read-out: Ratio TD50/ED50
Summary of the method: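 TD50: confluent MA104 cells exposed to graded compound concentrations for 24 hrs, cytotoxicity read with CytoTox 96 non-radioactive kit, Litchfield–Wilcoxon fit. ED50: SA11-infected MA104 (MOI 0.05) treated with compound plus trypsin 1 μg/ml, TCID50 titers at 24 hr, Litchfield–Wilcoxon. Index is TD50 divided by ED50.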

Rotavirus [6] = experiment: Virucidal activity against Rotavirus SA11 in MA104 cells assessed as reduction in viral titer at 100 uM pretreated for 2 hrs prior infection measured after 12 hrs postinfection by immunofluorescent assay; type: functional, organism-based
MA104 = experiment: Inhibition of lipogenesis in monkey MA104 cells infected with Rotavirus SA11 assessed as inhibition of increase in lipid droplets at 1 uM after 10 hrs by NBD-cholesterol based fluorescence analysis; type: functional, cell-based; conditions: Macaca mulatta
Summary of the method: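 Confluent MA104 cells, mock- or SA11-infected at MOI 10, incubated with compound or 0.1% DMSO in medium with NBD-cholesterol 1 μg/ml and trypsin 1 μg/ml. Fixed at 10 hr post infection in 4% formaldehyde for 10 min, PBS-washed twice; lipid-droplet fluorescence viewed by fluorescence microscopy.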

Huh-7 = experiment: Inhibition of lipogenesis in human HuH7 cells assessed as inhibition of increase in lipid droplets at 1 uM after 72 hrs by NBD-cholesterol based fluorescence analysis; type: functional, cell-based
Summary of the method: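 Confluent uninfected Huh-7 cells, in which lipid droplets form spontaneously, treated with compound or 0.1% DMSO for 72 hrs. Medium then replaced with NBD-cholesterol (1 μg/ml) for a further 12 hrs. Cells fixed in 4% formaldehyde for 10 min, PBS-washed, and lipid-droplet fluorescence examined by fluorescence microscopy.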

In the case of `C/C=C/C/C=C/CCC(=O)[C@H]1O[C@H]1C(N)=O` [CERULENIN], the EC50 (Rotavirus [1]) is reported as 28.5 µM and the CC50 at 24 h [2] is reported as 56.7 µM.
In the case of `CCC/C=C/C/C=C/C=C/C=N/NS(=O)(=O)CCl`, the EC50 (Rotavirus [1]) is reported as 8.7 µM, the inhibition (Rotavirus [3]) is reported as “Active” and the CC50 at 24 h [2] is reported as 74 µM.
For `CCC/C=C/C/C=C/C=C/C=C/C#N`, the EC50 (Rotavirus [1]) was 21.3 µM, the inhibition (Rotavirus [3]) was “Active” and the CC50 at 24 h [2] was 78.8 µM.
For `CCC/C=C/C/C=C/C=C/C=N/NS(=O)(=O)C(C)C`, the EC50 (Rotavirus [1]) was 9.8 µM, the inhibition (Rotavirus [3]) was “Active” and the CC50 at 24 h [2] was 90.2 µM.
With `O=C(Nc1ccccc1)Nc1ccc(-c2ccc(C(=O)[C@@H]3CCC[C@H]3C(=O)O)cc2)cc1` the EC50 (Rotavirus [1]) was 23.2 µM and the CC50 at 24 h [2] was 85.4 µM.
Compound `C=C1C(=O)O[C@H](CCCCCCCC)[C@H]1C(=O)O` has an EC50 (Rotavirus [1]) of 21.2 µM and a CC50 at 24 h [2] of 28.5 µM.
In the case of `CCC/C=C/C/C=C/C=C/CNc1ccc(C(=O)O)cc1`, the inhibition (Rotavirus [4]) is reported as “inactive”, the EC50 (Rotavirus [1]) is reported as 0.1 µM and the inhibition (Rotavirus [3]) is reported as “Active”. The selectivity ratio [5] was 285, the CC50 at 24 h [2] was 28.5 µM and the inhibition (Rotavirus [6]) was “inactive”. For the same compound, the inhibition (MA104) was “Active” and the inhibition (Huh-7) was “Dose-dependent effect”.
In the case of `CCC/C=C/C/C=C/C=C/C=N/NS(=O)(=O)CCCCl`, the EC50 (Rotavirus [1]) is reported as 11.5 µM, the inhibition (Rotavirus [3]) is reported as “Active” and the CC50 at 24 h [2] is reported as 86.3 µM.
Work on `C=C(C)[C@@H]1CC[C@]2(C(=O)O)CC[C@]3(C)[C@H](CC[C@@H]4[C@@]5(C)CC[C@H](O)C(C)(C)[C@@H]5CC[C@]43C)[C@@H]12` [BETULINIC ACID] yielded an EC50 (Rotavirus [1]) of 22.5 µM and a CC50 at 24 h [2] of 27.8 µM.
Compound `CCCCCCCCCCCCCCCCNc1ccc(C(=O)O)cc1` [CETABEN] has an EC50 (Rotavirus [1]) of 11.3 µM and a CC50 at 24 h [2] of 75.5 µM.
For `Cc1c(C)c2c(c(C)c1O)CCC(C)(COc1ccc(CC3SC(=O)NC3=O)cc1)O2` (stereo unspecified) [TROGLITAZONE], the EC50 (Rotavirus [1]) was 5.8 µM and the CC50 at 24 h [2] was 18.5 µM.
For `CCC/C=C/C/C=C/C=C/C=N/NN=O` [TRIACSIN C], the inhibition (Rotavirus [4]) was “inactive”, the EC50 (Rotavirus [1]) was 0.2 µM and the selectivity ratio [5] was 248. For the same compound, the CC50 at 24 h [2] was 49.6 µM, the inhibition (Rotavirus [6]) was “inactive” and the inhibition (MA104) was “Active”. For the same compound, the inhibition (Huh-7) was “Dose-dependent effect”.
Compound `CCCCCCCCCCC(C)(C)C(=O)Nc1c(OC)cc(OC)cc1OC` [CL-976] has an EC50 (Rotavirus [1]) of 4.3 µM and a CC50 at 24 h [2] of 8.5 µM.
With `CCC/C=C/C/C=C/C=C/C=N/N1CCCS1(=O)=O` the EC50 (Rotavirus [1]) was 2.2 µM, the inhibition (Rotavirus [3]) was “Active” and the CC50 at 24 h [2] was 86.4 µM. The inhibition (MA104) was “Active” and the inhibition (Huh-7) was “Dose-dependent effect”.
